Drawing on ChEMBL document CHEMBL5096173, “Anti-SARS-CoV-2 Activity of Andrographis paniculata Extract and Its Major Component Andrographolide in Human Lung Epithelial Cells and Cytotoxicity Evaluation in Major Organ Cell Representatives” (J Nat Prod, 2021), this text covers IC50, Activity and selectivity ratio for four molecules.

The test system of data set [1] is SARS-CoV-2. Put plainly: Antiviral activity against SARS CoV-2 (01/human/Jan2020/Thailand) infected in human Calu-3 cells for 2 hrs assessed as inhibition of viral replication measured after 48 hrs post infection by IFA assay. Format: functional, organism-based. The following applies: for IC50: Severe acute respiratory syndrome coronavirus 2, (01/human/Jan2020/Thailand).

The test system of data set [2] is SARS-CoV-2. Nature of the data set: Antiviral activity against SARS CoV-2 (01/human/Jan2020/Thailand) infected in human Calu-3 cells for 2 hrs assessed as inhibition of viral replication measured after 48 hrs post infection by plague assay. It is filed as functional, organism-based. The following applies: Severe acute respiratory syndrome coronavirus 2, (01/human/Jan2020/Thailand).

For data set [3], the system named is SARS-CoV-2. Put plainly: Antiviral activity against SARS CoV-2 (01/human/Jan2020/Thailand) infected in African green monkey Vero E6 cells for 2 hrs assessed as inhibition of viral replication measured after 48 hrs post infection by IFA assay. Format: functional, organism-based. The following applies: Severe acute respiratory syndrome coronavirus 2, (01/human/Jan2020/Thailand), Vero C1008.

Data set [4] deals with SARS-CoV-2. Nature of the data set: Antiviral activity against SARS CoV-2 (01/human/Jan2020/Thailand) infected in African green monkey Vero E6 cells assessed as inhibition of viral replication pre-infected with cells for 2 hrs followed by compound addition and measured after 48 hrs post infection by plague assay. It is filed as functional, organism-based. The following applies: Severe acute respiratory syndrome coronavirus 2, (01/human/Jan2020/Thailand), Vero C1008.

Data set [5] deals with SARS-CoV-2. Nature of the data set: Antiviral activity against SARS CoV-2 (01/human/Jan2020/Thailand) infected in human Calu-3 cells for 2 hrs assessed as reduction in extracellular viral RNA measured after 48 hrs post infection by qRT-PCR analysis. Format: functional, organism-based. Conditions: Severe acute respiratory syndrome coronavirus 2, dose 0.1-100 µg/ml, DDE = dose-dependent effect. Background: In qPCR the cycle at which signal appears reflects the starting amount.

For data set [6], the system named is HepG2. Put plainly: Cytotoxicity against human HepG2 cells assessed as reduction in cell viability incubated for 48 hrs by MTT assay. It is filed as functional. The essentials:
(§1)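 Cells plated at 5×10^4/well and exposed 48 h to 0–100 µM (or extract 0–100 µg/mL). MTT added at 0.5 mg/mL final for 4 h at 37 °C, formazan dissolved in DMSO, absorbance read at 570 nm. Data normalised to solvent control and CC50 fitted.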

Data set [7] in a line: Cytotoxicity against human imHC cells assessed as reduction in cell viability incubated for 48 hrs by MTT assay. Format: toxicity, cell-based. The essentials:
as §1

For data set [8], the system named is HK-2. Nature of the data set: Cytotoxicity against human HK-2 cells assessed as reduction in cell viability incubated for 48 hrs by MTT assay. The following applies: hk-2, 48 h. Format: toxicity, cell-based. The method in brief:
as §1

Data set [9] relates to Caco-2. Put plainly: Cytotoxicity against human Caco-2 cells assessed as reduction in cell viability incubated for 48 hrs by MTT assay. Format: functional. The method in brief: as §1
The test system of data set [10] is Calu-3. Nature of the data set: Cytotoxicity against human Calu-3 cells assessed as reduction in cell viability incubated for 48 hrs by MTT assay. Format: functional. The method in brief:
as §1
A general note: Tetrazolium assays rely on reduction of a dye to a coloured formazan, in cell work by metabolically active cells.

Data set [11] deals with SH-SY5Y. Nature of the data set: Cytotoxicity against human SH-SY5Y cells assessed as reduction in cell viability incubated for 48 hrs by MTT assay. Format: functional. The method in brief: as §1
Data set [12] can be described thus: Selectivity index, ratio of CC50 for human HepG2 to IC50 for SARS CoV-2 (01/human/Jan2020/Thailand) infected in African green monkey Vero E6 cells. Format: toxicity. Conditions: read-out: Ratio CC50/IC50.
Data set [13] can be described thus: Selectivity index, ratio of CC50 for human imHC to IC50 for SARS CoV-2 (01/human/Jan2020/Thailand) infected in African green monkey Vero E6 cells. Format: toxicity. The following applies: read-out: Ratio CC50/IC50.
The nature of data set [14]: Selectivity index, ratio of CC50 for human HK-2 to IC50 for SARS CoV-2 (01/human/Jan2020/Thailand) infected in African green monkey Vero E6 cells. It is filed as toxicity. The following applies: HK-2 cells, read-out: Ratio CC50/IC50.
Data set [15] can be described thus: Selectivity index, ratio of CC50 for human Caco-2 to IC50 for SARS CoV-2 (01/human/Jan2020/Thailand) infected in African green monkey Vero E6 cells. It is filed as toxicity. Conditions: Caco-2 cells, read-out: Ratio CC50/IC50.
A short description of data set [16]: Selectivity index, ratio of CC50 for human Calu-3 to IC50 for SARS CoV-2 (01/human/Jan2020/Thailand) infected in African green monkey Vero E6 cells. Format: toxicity. The following applies: Calu-3 cells, read-out: Ratio CC50/IC50.
Data set [17] in a line: Selectivity index, ratio of CC50 for human SH-SY5Y to IC50 for SARS CoV-2 (01/human/Jan2020/Thailand) infected in African green monkey Vero E6 cells. Format: toxicity. Conditions: read-out: Ratio CC50/IC50.
The target of data set [18] is Replicase polyprotein 1ab (Severe acute respiratory syndrome coronavirus 2, UniProt P0DTD1). Nature of the data set: Inhibition of C-terminal His 6 tagged SARS CoV-2 main protease transfected in Escherichia coli BL21 (DE3). Details: species or system Severe acute respiratory syndrome-related coronavirus.
In data set [19] the test system is SARS-CoV-2. Put plainly: Antiviral activity against SARS CoV-2 (01/human/Jan2020/Thailand) infected in African green monkey Vero E6 cells for assessed as inhibition of viral replication preincubated for 1 hr followed by viral adsorption for 2 hrs and measured after 48 hrs by hoechst staining based analysis. The following applies: Severe acute respiratory syndrome coronavirus 2, (01/human/Jan2020/Thailand), Vero C1008. Format: functional, organism-based.

SMILES strings stand for the structures.

A word on the IC50: it is the point on the concentration scale where inhibition reaches its midpoint. Take `C=C1CC[C@@H]2[C@](C)(CO)[C@H](O)CC[C@@]2(C)[C@@H]1C/C=C1/C(=O)OC[C@H]1O` [ANDROGRAPHOLIDE]: the IC50 in data set [1] is 1680 nM; in data set [2], 34 nM; in [3], 6580 nM; in data set [4], 280 nM; in data set [18], 15000 nM; in data set [19], 19000 nM. In addition, the Activity result was “Dde” in data set [1] (Severe acute respiratory syndrome coronavirus 2, dose 0.1-100 µg/ml, DDE = dose-dependent effect); “Dde” in [5]; 81.52 µM in data set [6]; 44.55 µM in [7]; 34.11 µM in [8]; 52.3 µM in [9]. The Activity in data set [10] was 58.03 µM; in data set [11], 13.19 µM. The selectivity ratio in data set [12] came to 2400; in [13] it was 1310; in [14], 1000; in data set [15], 1540; in data set [16] it was 1710; in [17], 388.
In the case of `CCN(CCO)CCCC(C)Nc1ccnc2cc(Cl)ccc12` (stereo unspecified) [HYDROXYCHLOROQUINE], in data set [1], the IC50 is more than 50000 nM.
With `O=C(Nc1ccc([N+](=O)[O-])cc1Cl)c1cc(Cl)ccc1O` [NICLOSAMIDE], the IC50 in data set [1] was found to be 900 nM.
Regarding `CCC(CC)COC(=O)[C@H](C)N[P@](=O)(OC[C@H]1O[C@@](C#N)(c2ccc3c(N)ncnn23)[C@H](O)[C@@H]1O)Oc1ccccc1` [REMDESIVIR], the IC50 in data set [1] was 43 nM; in data set [2], 86 nM; in data set [3] it was 2710 nM; in data set [4] it was 2650 nM.
